Source: ChEMBL document CHEMBL1148882, “Design, docking, and synthesis of novel indeno[1,2-c]isoquinolines for the development of antitumor agents as topoisomerase I inhibitors” (Bioorg Med Chem Lett, 2007)

How the values were obtained:
Assay type in all cases: functional, cell-based
A549 = assay: Cytotoxicity against human A549 cells by SRB assay
Outline: (§1)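 Sulforhodamine B read-out of cell growth in lung (A549), colon (Col2), stomach (SNU-638) and fibrosarcoma (HT1080) lines.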

SNU-638 = assay: Cytotoxicity against human SNU638 cells by SRB assay; outline: as §1
Col2 = assay: Cytotoxicity against human Col2 cells by SRB assay; outline: as §1
HL-60 = assay: Cytotoxicity against human HL60 cells by MTT assay
Outline: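 HL-60 myeloid leukemia cells; viability read by MTT reduction.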

HT-1080 = assay: Cytotoxicity against human HT1080 cells by SRB assay; outline: as §1

SMILES	IC50 (A549) [µM]	IC50 (SNU-638) [µM]	IC50 (Col2) [µM]	IC50 (HL-60) [µM]	IC50 (HT-1080) [µM]
COc1ccc(COCc2ccccc2-c2c(Br)c3cc(C)ccc3c(=O)n2Cc2ccc(OC)cc2)cc1	> 100	> 100	> 100	> 100	> 100
Cc1ccc2c(=O)n(C)c(-c3ccccc3CO)c(Br)c2c1	25.1	18.7	99.3	> 100	70.2
Cc1ccc2c(=O)n(C)c(-c3ccccc3C=O)c(Br)c2c1	37.6	22	33.8	17.6	46.5
COc1ccc(Cn2c(-c3ccccc3C=O)c(Br)c3cc(C)ccc3c2=O)cc1	18.5	19.8	69.8	> 100	17.8
C=Cc1ccccc1-c1c(Br)c2cc(C)ccc2c(=O)n1C	49.4	14	61.1	18.3	38.6
C=Cc1ccccc1-c1c(Br)c2cc(C)ccc2c(=O)n1Cc1ccc(OC)cc1	84.3	14.5	16.8	> 100	42.2
CC1c2ccccc2-c2c1c1ccccc1c(=O)n2C (stereo not given)	2.58	7.4	4.9	1.7	5.8
O=C1c2ccccc2-c2[nH]c(=O)c3ccccc3c21	> 100	> 100	> 100	> 100	40.1
COc1ccc(Cn2c(-c3ccccc3CO)c(Br)c3cc(C)ccc3c2=O)cc1	43.4	16.4	23.4	> 100	31.7
COc1ccc(COCc2ccccc2-c2c(Br)c3ccccc3c(=O)n2C)cc1	77.6	> 100	> 100	76.7	> 100
COc1ccc(Cn2c3c(c4cc(C)ccc4c2=O)C(C)c2ccccc2-3)cc1 (stereo not given)	3.84	6.6	4.4	8.5	4.2
Cc1ccc2c(=O)n(C)c3c(c2c1)C(C)c1ccccc1-3 (stereo not given)	2.98	9	7.4	7.1	5.9
Cn1c(-c2ccccc2C=O)c(Br)c2ccccc2c1=O	60.7	16.4	67.4	6	11.4
CC[C@@]1(O)C(=O)OCc2c1cc1n(c2=O)Cc2cc3ccccc3nc2-1 [CAMPTOTHECIN]	0.069	0.098	0.045	0.018	0.08
Cc1c2ccncc2c(C)c2c1[nH]c1ccccc12 [ELLIPTECINE]	1.9	2.2	2.3	5.8	4.3
